Bioassay records: PubChem, The Scripps Research Institute Molecular Screening Center
An excerpt weighted towards active compounds, which were near 3.7% of everything screened.
TAAR1 agonist = human TAAR1 agonism. Q96RJ0. CHO RD-HGA16 TAAR1, Fluo-8 calcium fluorescence; vehicle wells 0%, saturating PEA agonist 100%. activation, % at 3 µM. hit rate 0.99% among 360,000;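 active = activation above the mean activation of all test compounds in the run plus 3 SD, cut at about 38% in these data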
Target sequence (Q96RJ0 whole entry, looked up): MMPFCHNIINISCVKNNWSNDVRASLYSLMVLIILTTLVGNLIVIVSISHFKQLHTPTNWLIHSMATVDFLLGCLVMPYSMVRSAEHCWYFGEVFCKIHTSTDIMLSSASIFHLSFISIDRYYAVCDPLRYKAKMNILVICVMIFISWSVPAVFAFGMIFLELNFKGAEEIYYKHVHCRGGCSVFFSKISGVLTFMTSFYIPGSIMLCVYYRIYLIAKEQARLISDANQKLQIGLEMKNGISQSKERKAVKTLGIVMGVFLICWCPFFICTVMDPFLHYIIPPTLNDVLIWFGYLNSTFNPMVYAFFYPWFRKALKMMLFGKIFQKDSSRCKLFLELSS
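Repeats: no replicates (n 1) | Material: CHO-derived RD-HGA16 cells with stable Gα16 and human TAAR1 | Technique: Kinetic Fluo-8 calcium fluorescence | Schedule: 17-24 h seeding, 75 min 37 °C dye, 30 min RT | Evaluation: % activation from peak over basal fluorescence ratio, DMSO-to-PEA scaled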
core dimer inh = blocks dimerization of HCV core protein; AID 1899; inhibition, % at 5 µM; hit rate 0.33% among 300,000; TR-FRET GST/Flag-core106 dimerization, 1536-well;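 active = inhibition above the mean of all tested compounds plus 3 SD, set per screening campaign, cut at about 45% in these data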
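System: GST/Flag-tagged HCV core106 proteins. Incubation: compound-protein-antibody incubation 4 h at 22.5 °C. Technique: HTRF with 340 nm excitation, 617/671 nm emission. Medium: KF-containing HEPES buffer, pH 7.45, DTT, CHAPS, BSA. Read-out: inhibition (%) from 671 over 617 nm ratio. Also added: Eu(K)-anti-GST 90 ng/mL plus XL665-anti-Flag 1 µg/mL.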
TAAR1 antagonist = antagonists of human TAAR1. hit rate 1.5% among 360,000. Q96RJ0. CHO RD-HGA16 TAAR1, Fluo-8 calcium fluorescence, antagonist. inhibition, % at 3 µM;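 active = inhibition above a per-plate cutoff, the mean inhibition of test compounds on that plate plus 3 SD, cut at about 49% in these data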;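 also: 0% = DMSO plus EC80 beta-PEA response and 100% = DMSO alone without agonist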
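Test system – hTAAR1-expressing CHO RD-HGA16 cells, Gα16-coupled · Reagent – β-PEA at EC80 concentration, post-compound challenge · Compound dosing – 3 µM, single point · Timing – 140 s kinetic read after compound, 140 s after agonist · Detection – Fluo-8 intracellular calcium dye fluorescence, real-time kinetic reads · Control set – DMSO and EC80 PEA controls · Repeats – n of 1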
HCV NS3 hel inh = inhibitors of Hepatitis C virus NS3 helicase. NS3 helicase DNA unwinding, Cy5 molecular beacon fluorescence. inhibition, % at 10.9 µM. AID 1800. hit rate 0.56% among 290,000;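 active = inhibition above the mean of all tested compounds plus 3 SD, set per campaign, cut at about 35% in these data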;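 also: 0% = DMSO wells and 100% = thioflavine S control wells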
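test system = hepatitis C virus NS3 helicase domain fragment enzyme | reagent = annealed dual-labelled DNA beacon duplex, ATP-started | times = 1 h at 25 °C | detection = Cy5 fluorescence, 0 and 60 min reads | read-out basis = percent inhibition from t60/t0 fluorescence ratio | control set = DMSO and thioflavine S | replication = one well per compound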
rCAG RNA binder = binds r(CAG) RNA repeats | inhibition, % at 3 µM | hit rate 1.3% among 370,000 | AID 651821 | r(CAG) RNA repeat, TO-PRO-1 dye displacement fluorescence;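 active = inhibition above the plate cutoff, the mean of all test compounds on that plate plus 3 SD, cut at about 35% in these data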;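 also: 0% = DMSO alone and 100% = 100 µM mitoxantrone as full dye displacement; higher means more dye released from RNA so lower well fluorescence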
TAAR1 ag confirm = confirmation of human TAAR1 agonists | shares compounds with TAAR1 agonist | CHO RD-HGA16 TAAR1, Fluo-8 calcium fluorescence; scaled: DMSO 0%, maximal phenethylamine 100% | activation, % at 3 µM | hit rate 82% among 2,400;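 active = activation above a cutoff set at the run's mean compound activation plus 3 SD, cut at about 39% in these data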
Ga16 nonsel ag = counter-screen for TAAR1 agonists: nonselective agonists in parental cells | AID 651787 | activation, % at 3 µM | hit rate 50% among 2,400 | shares compounds with TAAR1 agonist | CHO-Ga16 parental, Fluo-8 calcium fluorescence; normalized to maximal ATP response, DMSO zero;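 active = activation above the run cutoff, the mean activation over all tested wells plus 3 SD, cut at about 12% in these data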;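 also: 0% = DMSO wells and 100% = maximal ATP response on the peak over basal ratio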
TAAR1 desens = human TAAR1 agonist that also desensitizes the receptor. shares compounds with TAAR1 agonist. CHO RD-HGA16 hTAAR1, Fluo-8 calcium, beta-PEA response inhibition. inhibition, % at 3 µM. hit rate 46% among 2,400;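 active = inhibition above the run cutoff, the mean inhibition of all test compounds plus 3 SD, cut at about 49% in these data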;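 also: beta-PEA stimulus applied at its EC80; loss of beta-PEA calcium signal after compound pretreatment read as receptor desensitization; 0% = DMSO with beta-PEA at EC80 and 100% = DMSO alone without agonist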
Ga16 nonsel ant = counter-screen for TAAR1 agonists: nonselective Ga16 antagonists | hit rate 39% among 2,400 | shares compounds with TAAR1 agonist | CHO-Ga16 ATP-induced calcium, Fluo-8 fluorescence | inhibition, % at 3 µM;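 active = inhibition above the plate's mean compound inhibition plus 3 SD, computed per plate, cut at about 22% in these data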;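 also: 0% = EC80 ATP with DMSO and 100% = DMSO wells without ATP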
Active calls of the source: *; · = not tested or not shown.

SMILES	TAAR1 agonist	core dimer inh	TAAR1 antagonist	HCV NS3 hel inh	rCAG RNA binder	TAAR1 ag confirm	Ga16 nonsel ag	TAAR1 desens	Ga16 nonsel ant
C=CCn1c(SCC(=O)c2ccc(-c3ccccc3)cc2)nnc1-c1ccc(OC)cc1	·	·	·	·	9.9	·	·	·	·
CC(Oc1ccc(Cl)cc1)C(=O)NNC(=S)NC(=O)c1ccco1 (configuration not stated)	116.5*	-2.6	48.9*	7.9	18.1	78.7*	61.5*	37.1	40.5*
Cc1cc(/C=C(\C#N)C(=O)Nc2ccc(F)cc2)c(C)n1-c1ccc(N2CCOCC2)c([N+](=O)[O-])c1	68.8*	9.7	20.6	3.2	0.9	24.1	9.7	30.9	28.1*
Cc1nnc(NC(=O)c2sc3nc(-c4cccs4)cc(C(F)(F)F)c3c2N)s1	77.5*	0.6	89.1*	19.6	42.1*	62.2*	76.9*	80.4*	80.0*
CCCC[C@@H]1CNCCN1CCc1cc(C(F)(F)F)cc(C(F)(F)F)c1	24.5	-0.1	-18.4	·	-0.7	·	·	·	·
O=C(NCCc1ccccc1F)[C@@H]1CSC2c3ccccc3C(=O)N21 (some centres not stated)	59.6*	4.9	22.1	6.8	2.1	65.1*	2.6	38.3	9.2
Cc1cc(C)nc(Nc2nc(C(N)Cc3ccc(Cl)cc3)cs2)n1 (configuration not stated)	62.5*	·	49.8*	·	16.2	45.4*	27.3*	31.0	32.9*
COc1ccc(/C=C/C(=O)c2ccc([N+](=O)[O-])o2)cc1OC	58.9*	9.3	42.0	·	1.3	46.7*	16.7*	49.0*	31.0*
CN(CC(=O)NCc1ccccc1)CC(=O)Nc1ccc(Cl)c(C(F)(F)F)c1	72.6*	·	-4.8	·	-0.4	82.1*	24.9*	60.3*	33.7*
Cc1ccccc1C(=O)c1cccn1CC(=O)NCc1ccccc1Cl	50.2*	9.1	33.7	6.7	-3.0	4.8	6.1	10.4	16.1
O=C(NCc1c(F)cccc1F)C1C2C=CC3(CN(Cc4ccccc4)C(=O)C13)O2 (configuration not stated)	·	·	·	·	1.0	·	·	·	·
COC[C@H]1CCCN1c1cccc2c1S(=O)(=O)N1CC[C@H](C1)O2	·	·	·	·	2.3	·	·	·	·
COc1ccc(-c2csc(NC(=S)NC(=O)c3cccs3)n2)cc1Br	-0.5	7.5	-24.3	-1.9	10.0	·	·	·	·
CCCCCCCCCCn1c2c(c(=N)c3c1CCC3)CCC2	47.1*	12.4	34.2	-83.0	15.1	52.5*	23.2*	41.2	36.7*
CCCCc1cc(O)c(CCCC)c(O)c1	112.6*	-12.3	101.7*	-2.7	-3.6	130.4*	94.9*	105.8*	92.4*
Cc1ccc(NS(=O)(=O)c2ccc(NC(=O)N3CCCCC3)cc2)cc1	52.5*	-7.0	-4.2	18.4	3.3	46.0*	13.9*	15.4	21.2
COC(=O)[C@@]12CCCCC3=C1N(CCC3)C(=O)[C@H]2CC(=O)N1CCCCC1	·	·	·	·	-2.3	·	·	·	·
COCCCN1C(=O)[C@H](CC(=O)N2CCSCC2)[C@]2(C(=O)OC)CCCCC=C12	·	·	·	·	4.3	·	·	·	·
CC(C)CNC(=O)OCc1cn(Cc2ccc(Cl)cc2)nn1	·	·	·	·	0.4	·	·	·	·
CN=c1scc(-c2cccs2)n1/N=C/c1ccccc1O	2.9	-1.6	33.1	7.7	5.2	·	·	·	·
CCOC(=O)[C@@]12CCCC3=C1N(CCC3)C(=O)[C@H]2CC(=O)NCCCN1CCCC1=O	·	·	·	·	-0.2	·	·	·	·
Cc1cccc(NC(=O)CNC(=O)[C@@H](Cc2ccccc2)NC(=O)[C@H]2O[C@@H](n3ccc(=O)[nH]c3=O)[C@H](O)[C@@H]2O)c1C	2.4	·	-23.7	·	2.9	·	·	·	·
COc1cccc(NC(=O)Nc2ccncc2)c1	16.7	-4.8	-8.7	-5.9	1.8	·	·	·	·
CC#Cc1cc2c(cc1O)CCC1C2CCC2(C)C(O)CCC12 (configuration not stated)	4.3	·	25.4	·	5.9	·	·	·	·
CCC(=O)NNC(=O)c1cc(COc2cc(Cl)cc(Cl)c2)on1	55.5*	-3.2	19.2	4.6	-0.8	39.8*	21.5*	21.0	16.3
SMILES	TAAR1 agonist	core dimer inh	TAAR1 antagonist	HCV NS3 hel inh	rCAG RNA binder	TAAR1 ag confirm	Ga16 nonsel ag	TAAR1 desens	Ga16 nonsel ant
Cc1ccc(S(=O)(=O)C2(C(=O)NCCc3ccccc3)CC2)cc1	50.1*	-16.2	1.7	6.3	2.9	82.4*	0.1	34.6	4.9
CC(=O)N1CCc2cc(Br)c(S(=O)(=O)CCC(=O)N3CCN(c4ccccn4)CC3)cc21	·	·	·	·	8.8	·	·	·	·
Cc1ccc(S(=O)(=O)n2ccc(OC(=O)c3cccs3)n2)cc1	98.7*	17.1	19.4	9.6	-7.6	81.4*	45.0*	26.1	20.5
Cn1cccc1/C=N/n1c(-c2ccc(Cl)cc2Cl)n[nH]c1=S	62.3*	4.3	29.0	-2.8	16.1	52.6*	26.2*	25.9	23.9*
Cc1ccc(S(=O)(=O)n2nc(OC(=O)c3cccs3)cc2N)cc1	92.5*	8.9	-1.6	-0.1	6.8	64.5*	33.1*	19.6	14.0
COC(=O)C1=C(C)N(Cc2cccc(C(F)(F)F)c2)C(=NCc2ccc3c(c2)OCO3)NC1c1cccc(F)c1 (configuration not stated)	65.1*	·	58.0*	·	5.1	57.8*	19.6*	67.9*	42.8*
Nc1nonc1-n1nnc(C(=O)N/N=C/c2cccs2)c1-c1ccc2c(c1)OCO2	141.3*	-6.3	66.1*	8.1	10.1	122.5*	81.4*	65.0*	27.7*
CCN(C(=O)[C@H]1CC(=O)O[C@@H]1c1ccccc1)c1ccccc1	·	·	·	·	-1.9	·	·	·	·
N#C/C(=C/c1ccc(N2CCCCCC2)o1)c1ccc(F)cc1	·	7.2	·	14.9	·	·	·	·	·
COc1ccccc1CCNC(=O)C1CCCO1 (configuration not stated)	43.2*	-2.5	12.6	-5.8	28.5	73.0*	1.6	29.8	5.5
O=C(NCCc1ccccc1)C(=O)NCC1OCCN1S(=O)(=O)c1ccc2c(c1)OCCO2 (configuration not stated)	58.4*	2.1	32.8	0.4	0.2	77.0*	5.7	58.1*	20.7
Cc1ccc(S(=O)(=O)N2CCCc3nc(-c4ccc(Br)cc4)ccc32)cc1	0.2	·	-23.5	·	3.3	·	·	·	·
O=C(CSC1=NS(=O)(=O)c2cc(Cl)ccc2N1)NCCc1ccccc1	104.3*	-3.1	80.2*	·	26.4	92.6*	0.0	85.9*	7.3
